Laboratory results taken from PubChem BioAssay.
The source made the active and inactive calls.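 Rule for the calls, unless noted: active = GFP response above 150% of the DMSO level; inconclusive = fewer than 70 events counted for a yeast strain; inactive = the rest.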

Assays:
[1] = hit retest on RPL19A-GFP reporter strain – cell-based, S. cerevisiae, flow cytometry, cherry picks, mother/daughter gates, confirmation (AID 2270;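 active = GFP response below 50% of the DMSO control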); details: 3 h, at 10 µM, stronger effect = lower value, 100 = same GFP as DMSO wells
[2] = yeast TOR pathway reporter LAP4-GFP change – cell-based, cherry picks, flow cytometry, mother/daughter gates, confirmation (AID 2271;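 active = GFP response above 150% of the DMSO control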;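 note: ratio of sample to DMSO plate mean so 100% equals DMSO level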); details: S. cerevisiae LAP4-GFP strain, 3 h, at 10 µM, stronger effect = higher value, 100 means same as DMSO control
Procedure, shortened: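 System: GFP-fusion yeast strain | Input: Yeast cells seeded at OD600 of 0.2 | Technique: HT flow cytometry, GFP fluorescence channel | Read-out: % GFP response vs DMSO | Dosing: Single test-compound dose, 10 µM final | Controls: Positive rapamycin (400 ng/mL), negative DMSO | Times: 3 h treatment at 30 °C with rotation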

[3] = TOR pathway reporter MEP2-GFP, retest of hits – S. cerevisiae, flow cytometry GFP, cherry picks, confirmation (AID 2272;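 active = GFP response above 150% of the DMSO control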;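 note: ratio of well signal to plate DMSO mean so 100% equals DMSO level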); details: S. cerevisiae MEP2-GFP strain, 3 h, at 10 µM, stronger effect = higher value
[4] = yeast AGP1-GFP fluorescence change, single-dose – cell-based, flow cytometry, S. cerevisiae, cherry picks, confirmation (AID 2273);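 note: median GFP channel fluorescence over the whole cell population gate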; details: S. cerevisiae AGP1-GFP strain, 3 h, at 10 µM
[5] = TOR pathway CIT2 reporter hit retest – S. cerevisiae, GFP fusion, cherry picks, mother/daughter gates, confirmation (AID 2274); details: S. cerevisiae CIT2-GFP strain, flow cytometry, 3 h, at 10 µM, stronger effect = higher value
[6] = measured here: daughter cell gate
[7] = measured here: mother cell gate
[8] = measured here: daughter cell gate response
[9] = measured here: mother cell gate response

Row | Compound | GFP response vs DMSO [1] | GFP response vs DMSO [1, 6] [%] | GFP response vs DMSO [1, 7] [%] | GFP response relative to DMSO [2] | GFP response relative to DMSO [2, 8] [%] | GFP response relative to DMSO [2, 9] [%] | GFP response vs DMSO [3] | GFP response, % of DMSO [4] | GFP response, % of DMSO [5] | GFP response, % of DMSO [5, 6] [%] | GFP response, % of DMSO [5, 7] [%]
1 | Cc1ccc(C(=O)c2c3ccccc3[n+]([O-])n2CCC(=O)O)cc1 | 66.2% (inactive) | 70.6 | 63.3 | 102% (inactive) | 101 | 105 | 104% (inactive) | 105% (inactive) | 99.3% (inactive) | 96.4 | 99.1
2 | CCCc1nn(-c2ccccc2)c2c1C(c1cccs1)C(C#N)=C(N)O2 (stereo not given) | 101% (inactive) | 100 | 102 | 90.2% (inactive) | 92.5 | 95.2 | 95.7% (inactive) | 95.9% (inactive) | 102% (inactive) | 98.1 | 102
3 | CC(=O)c1ccc(N2CCN(C(=O)c3ccc(Br)cc3)CC2)c(F)c1 | 111% (inactive) | 95.4 | 110 | 160% (active) | 117 | 160 | 117% (inactive) | 115% (inactive) | 111% (inactive) | 88.1 | 104
4 | Cc1ccc(Cl)cc1N1CCN(C(=O)CSc2ccsc2[N+](=O)[O-])CC1 | 98% (inactive) | 97.4 | 97.8 | 97% (inactive) | 95.9 | 96.2 | 101% (inactive) | 99.4% (inactive) | 100% (inactive) | 99.2 | 99.3
5 | O=C(Nc1nnc(-c2ccc(F)cc2)o1)c1cccc([N+](=O)[O-])c1 | 102% (inactive) | 97 | 101 | 157% (active) | 169 | 152 | 110% (inactive) | 97% (inactive) | 101% (inactive) | 103 | 99.3
6 | CC(=O)Nc1cccc(Oc2ccc(-c3noc(C)n3)cc2)c1 | 95.8% (inactive) | 93.4 | 96.3 | 101% (inactive) | 99.1 | 102 | 107% (inactive) | 93.6% (inactive) | 97.3% (inactive) | 95.6 | 96.8
7 | CCOC(=O)C1=C(Cc2ccc(F)cc2)C(=O)c2ccccc2C1=O | 97.8% (inactive) | 99.6 | 95.8 | 101% (inactive) | 97.9 | 104 | 106% (inactive) | 92.5% (inactive) | 95% (inactive) | 96.4 | 92.1
8 | Cc1c(Cc2ccccc2)c(NCCN(C)C)n2c(nc3ccccc32)c1C#N | 116% (inactive) | 45.5 | 99 | 249% (active) | 167 | 218 | 187% (active) | 143% (inactive) | 116% (inactive) | 135 | 92.8
9 | COc1ccc(NC(=S)NCCCCCC(=O)C[N+](=O)[O-])cc1 | 96% (inactive) | 96.4 | 96.1 | 90.2% (inactive) | 91.2 | 89.7 | 98.3% (inactive) | 98.7% (inactive) | 99.7% (inactive) | 101 | 97.3
10 | O=C(N/N=C/c1c(Cl)cccc1Cl)c1ccc(F)cc1 | 95% (inactive) | 96.1 | 95.7 | 105% (inactive) | 102 | 105 | 96.8% (inactive) | 97.1% (inactive) | 103% (inactive) | 103 | 102
11 | NS(=O)(=O)c1ccc(Sc2ccccn2)c([N+](=O)[O-])c1 | 97.4% (inactive) | 98.6 | 98.5 | 97.9% (inactive) | 99.2 | 98.3 | 100% (inactive) | 101% (inactive) | 98.3% (inactive) | 101 | 98.5
12 | CCN1C(=O)/C(=C\C(=O)c2cccs2)c2cc(Br)ccc21 | 97.6% (inactive) | 96.7 | 97.2 | 144% (inactive) | 128 | 140 | 104% (inactive) | 94.5% (inactive) | 99.3% (inactive) | 104 | 92.1
13 | C[C@@H](C(=O)Nc1nc2ccc(F)cc2s1)N1C(=O)C2CC=CCC2C1=O (stereo not given in full) | 98.7% (inactive) | 97.8 | 98.5 | 103% (inactive) | 101 | 104 | 102% (inactive) | 99.7% (inactive) | 101% (inactive) | 100 | 100
14 | COc1ccccc1C(=O)N1CCN(c2cccc(C(F)(F)F)c2)CC1 | 96.2% (inactive) | 97.3 | 97.4 | 95.3% (inactive) | 96.5 | 94.6 | 99.5% (inactive) | 98.9% (inactive) | 99.3% (inactive) | 100 | 100
15 | Cc1c(N2C(=O)/C(=C\c3ccccc3O)SC2=S)c(=O)n(-c2ccccc2)n1C | 101% (inactive) | 96 | 98.3 | 134% (inactive) | 130 | 137 | 102% (inactive) | 93.2% (inactive) | 105% (inactive) | 109 | 95.6
16 | O=[N+]([O-])c1ccc(SCCc2ccncc2)cc1 | 94.8% (inactive) | 97.4 | 95.4 | 99.2% (inactive) | 99.2 | 98.3 | 96.2% (inactive) | 98.7% (inactive) | 99.7% (inactive) | 101 | 101
17 | O=C(Nc1nccs1)C1CCCN1S(=O)(=O)c1ccc(F)cc1 (stereo not given) | 98.8% (inactive) | 99.8 | 100 | 96.2% (inactive) | 100 | 95.2 | 100% (inactive) | 100% (inactive) | 110% (inactive) | 103 | 114
18 | CN1C(=O)/C(=N\OC(=O)c2cccc3ccccc23)c2ccccc21 | 102% (inactive) | 99.8 | 93.4 | 163% (active) | 140 | 154 | 110% (inactive) | 88.4% (inactive) | 99.3% (inactive) | 102 | 80.5
19 | Cc1ccc(S(=O)(=O)N(CC(=O)NCc2ccncc2)Cc2ccccc2F)cc1 | 97.6% (inactive) | 97.1 | 98.5 | 99.2% (inactive) | 99.2 | 97.2 | 105% (inactive) | 102% (inactive) | 103% (inactive) | 101 | 102
20 | CCOc1cc(C(=S)N2CCCCC2)ccc1OS(=O)(=O)c1ccc(Cl)cc1 | 96.5% (inactive) | 96.1 | 96.5 | 102% (inactive) | 101 | 105 | 103% (inactive) | 105% (inactive) | 100% (inactive) | 99.3 | 98.2
21 | CS(=O)(=O)Nc1ccc(C2=NN(S(C)(=O)=O)C(c3ccc4c(c3)OCO4)C2)cc1 (stereo not given) | 98.6% (inactive) | 98.4 | 99.4 | 97.4% (inactive) | 102 | 99.3 | 104% (inactive) | 102% (inactive) | 103% (inactive) | 99.7 | 103
22 | Cc1ccc(NC(=O)c2nc(S(=O)(=O)Cc3ccccc3)ncc2Cl)cc1 | 92% (inactive) | 92.5 | 89.8 | 141% (inactive) | 134 | 140 | 95.7% (inactive) | 100% (inactive) | 90% (inactive) | 89.9 | 85.8
23 | CC(=O)Oc1ccc(N2C(=O)C3C4C=CC(O4)C3C2=O)cc1 (stereo not given) | 98.2% (inactive) | 99.1 | 98.9 | 102% (inactive) | 101 | 101 | 107% (inactive) | 96.8% (inactive) | 99.7% (inactive) | 99.1 | 99.7
24 | Cc1nn(Cc2ccccc2Cl)c(C)c1C(=O)NCc1ccco1 | 99.3% (inactive) | 101 | 98.8 | 97.7% (inactive) | 101 | 98.4 | 99.3% (inactive) | 99.3% (inactive) | 98.6% (inactive) | 99.3 | 100
25 | Cc1cc(N)ccc1NC(=O)c1ccccc1 | 101% (inactive) | 99.6 | 102 | 98.2% (inactive) | 99.1 | 98.4 | 105% (inactive) | 103% (inactive) | 100% (inactive) | 101 | 101
26 | CCOC(=O)c1ccc(NC(=O)CCc2nc(-c3ccccc3)no2)cc1 | 97.3% (inactive) | 97 | 97.5 | 107% (inactive) | 107 | 108 | 106% (inactive) | 99.3% (inactive) | 101% (inactive) | 101 | 98.2
27 | CC(C)Nc1nc(-c2ccccc2)nnc1-c1ccccc1 | 98.5% (inactive) | 98.4 | 97.7 | 107% (inactive) | 102 | 109 | 106% (inactive) | 96.1% (inactive) | 98.6% (inactive) | 97.6 | 98.2
28 | Cc1ccc(S(=O)(=O)N2CC3CCC2C3)cc1 (stereo not given) | 101% (inactive) | 100 | 104 | 97.4% (inactive) | 97.2 | 99.3 | 97.8% (inactive) | 97.4% (inactive) | 112% (inactive) | 110 | 114
29 | O=[N+]([O-])/C=C/c1cn(Cc2ccccc2)c2ccccc12 | 103% (inactive) | 98.1 | 98.2 | 134% (inactive) | 131 | 138 | 102% (inactive) | 98.3% (inactive) | 96.5% (inactive) | 94.8 | 91.2
30 | O=c1[nH]c(CN2CCCCC2)nc2c1C1(CCCCC1)Cc1ccccc1-2 | 100% (inactive) | 100 | 100 | 98.7% (inactive) | 98.7 | 101 | 100% (inactive) | 99.2% (inactive) | 99.1% (inactive) | 96.5 | 98.7
